The values that follow come from ChEMBL document CHEMBL3632498, “Identification of small molecule inhibitors of the STAT3 signaling pathway: Insights into their structural features and mode of action” (Bioorg Med Chem Lett, 2015).

In series [1] the target is Signal transducer and activator of transcription 3 (Homo sapiens) (UniProt P40763). The series is described as follows: Inhibition of STAT3 transcriptional activity in human oncostatin M-stimulated HeLa cells at 10 uM after 24 hrs by luciferase reporter gene assay. In kind it is cell-based. An outline of the steps:
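HeLa cells carrying a STAT3-luciferase reporter pretreated with DMSO or compound (10 µM) for 24 h, stimulated with oncostatin M 10 ng/mL for 5 h, then luciferase reporter activity measured.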

Series [2] shares this target. As to the kind of experiment: Binding to STAT3 in human MCF10A cells transformed with H-ras at 5 to 30 uM after 24 hrs using HRP-streptavidin by Western blot analysis. As to conditions: MCF-10A.
The target is the same in series [3]. The series is described as follows: Inhibition of STAT3 phosphorylation in human MCF10A cells transformed with H-ras at 10 uM after 24 hrs by Western blot analysis. In kind it is cell-based. The note with it: MCF-10A. An outline of the steps: (§1)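 Immunoblot of STAT3 phosphorylation in MCF10A-ras cells after 24 h treatment at 5 and 10 µM (analogs at 10 µM). In a thiol-reducing arm, cells got 0.5 mM DTT for 1 h before 10 µM compound for 24 h.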
For orientation: A western blot detects proteins with antibodies after separation by electrophoresis.

Series [4] shares this target. As to the kind of experiment: Inhibition of STAT3 phosphorylation in human MCF10A cells transformed with H-ras at 5 to 10 uM after 24 hrs by Western blot analysis. It counts as cell-based. The note with it: MCF-10A. An outline of the steps:
as §1

Series [5] has the same target. The series is described as follows: Inhibition of STAT3 phosphorylation in human MCF10A cells transformed with H-ras at 1 to 10 uM after 24 hrs by Western blot analysis. It counts as cell-based. As to conditions: MCF-10A. Summed up: (§2)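 MCF10A-ras cells treated at the indicated concentrations for 24 h; lysates immunoblotted for p-STAT3, total STAT3 and p-STAT1.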

The target in series [6] is T1, Signal transducer and activator of transcription 1-alpha/beta (Homo sapiens) (UniProt P42224).
T1 sequence (whole entry): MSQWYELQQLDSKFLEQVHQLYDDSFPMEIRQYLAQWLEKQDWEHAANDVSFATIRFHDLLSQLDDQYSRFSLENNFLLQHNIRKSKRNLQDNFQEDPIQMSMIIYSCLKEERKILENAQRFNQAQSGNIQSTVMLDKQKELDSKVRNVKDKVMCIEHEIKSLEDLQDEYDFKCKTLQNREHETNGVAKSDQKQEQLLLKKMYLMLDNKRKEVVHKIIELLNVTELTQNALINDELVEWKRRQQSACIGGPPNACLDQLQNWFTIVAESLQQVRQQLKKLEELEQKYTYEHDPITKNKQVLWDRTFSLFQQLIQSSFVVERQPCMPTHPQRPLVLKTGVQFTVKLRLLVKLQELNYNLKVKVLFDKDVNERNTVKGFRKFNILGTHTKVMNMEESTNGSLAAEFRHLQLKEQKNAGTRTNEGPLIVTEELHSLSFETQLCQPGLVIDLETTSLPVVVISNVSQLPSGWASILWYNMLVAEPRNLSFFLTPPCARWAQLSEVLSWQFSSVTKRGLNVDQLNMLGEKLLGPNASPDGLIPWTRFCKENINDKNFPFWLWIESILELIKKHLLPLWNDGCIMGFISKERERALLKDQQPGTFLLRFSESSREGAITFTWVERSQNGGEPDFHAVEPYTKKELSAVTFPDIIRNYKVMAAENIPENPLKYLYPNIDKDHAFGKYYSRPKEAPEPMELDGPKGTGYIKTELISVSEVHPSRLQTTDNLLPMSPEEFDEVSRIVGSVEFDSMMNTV
As to the kind of experiment: Inhibition of STAT1 phosphorylation in human MCF10A cells transformed with H-ras at 1 to 10 uM after 24 hrs by Western blot analysis. As to conditions: MCF-10A. In kind it is cell-based. An outline of the steps:
as §2

Series [7] can be described thus: Cytotoxicity against wild type human MCF10A cells at 2 uM after 24 hrs. It counts as cell-based. As to conditions: mcf-10a. Summed up:
(§3)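 MCF10A and MCF10A-ras cells exposed to each inhibitor for 24 h, then cytotoxicity measured.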

The next series deals with MCF-10A. The series is described as follows: Cytotoxicity against human MCF10A cells transformed with H-ras at 2 uM after 24 hrs. In kind it is functional, cell-based. Summed up: as §3
The subject of a further series is MCF7. As to the kind of experiment: Cytotoxicity against human MCF7 cells at 1 to 5 uM after 24 hrs. It counts as functional, cell-based. Summed up: (§4)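 MCF7 and MDA-MB-231 breast cancer cells treated at the indicated concentrations for 24 h; viability then assessed.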
For a further series, the system named is MDA-MB-231. As to the kind of experiment: Cytotoxicity against human MDA-MB-231 cells at 1 to 5 uM after 24 hrs. In kind it is functional, cell-based. An outline of the steps:
as §4

The source made the active and inactive calls. The calls are words filed in the database; no cut-off is given here.

Signal transducer and activator of transcription 3 (Homo sapiens), sequence (P40763 whole entry): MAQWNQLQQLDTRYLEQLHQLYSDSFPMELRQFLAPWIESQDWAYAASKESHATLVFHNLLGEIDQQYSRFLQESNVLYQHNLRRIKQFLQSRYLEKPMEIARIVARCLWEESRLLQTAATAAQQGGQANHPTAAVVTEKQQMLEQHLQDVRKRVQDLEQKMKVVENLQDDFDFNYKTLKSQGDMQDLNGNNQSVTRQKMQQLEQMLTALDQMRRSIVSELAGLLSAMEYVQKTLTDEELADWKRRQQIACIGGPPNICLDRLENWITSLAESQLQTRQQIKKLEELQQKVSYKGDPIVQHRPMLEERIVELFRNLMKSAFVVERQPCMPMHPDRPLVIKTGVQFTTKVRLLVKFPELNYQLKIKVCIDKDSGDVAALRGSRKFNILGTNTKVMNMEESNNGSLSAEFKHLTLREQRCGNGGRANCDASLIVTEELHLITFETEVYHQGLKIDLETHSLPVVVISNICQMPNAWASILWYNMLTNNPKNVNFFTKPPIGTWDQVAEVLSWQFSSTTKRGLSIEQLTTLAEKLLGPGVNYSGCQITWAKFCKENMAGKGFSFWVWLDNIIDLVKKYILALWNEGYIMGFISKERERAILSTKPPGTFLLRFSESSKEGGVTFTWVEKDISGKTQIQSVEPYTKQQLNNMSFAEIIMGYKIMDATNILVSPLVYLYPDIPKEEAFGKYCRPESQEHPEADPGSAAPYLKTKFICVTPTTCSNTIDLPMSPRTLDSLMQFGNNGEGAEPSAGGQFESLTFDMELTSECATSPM

Take `C=C(c1ccc(OC)c(OC)c1)C(O)c1ccc2c(c1OC)C=CC(C)(C)O2` (centres undefined): in series [1], the inhibition result is “inactive”.

`C=C(C(=O)c1ccc2c(c1OC)C=CC(C)(C)O2)c1ccc(OC/C=C/CNC(=O)CCCC[C@@H]2SC[C@@H]3NC(=O)N[C@@H]32)c(OC)c1`: the binding entry in series [2] is “Active”.

For the compound `COc1ccc(CC(=O)c2ccc3c(c2OC)C=CC(C)(C)O3)cc1OC`, the inhibition result in series [1] and in series [3] was “inactive” throughout.

For `C=C(C(=O)c1ccc2c(c1OC)C=CC(C)(C)O2)c1ccc(OC)c(OC)c1`, the inhibition result in [1], in series [4] and in series [5] was “Active” in each case. Also, the inhibition result in series [6] was “inactive”. The Activity entry in series [7] is “Non-toxic”. For the same compound, the outcome in the series on MCF-10A, in the series with MCF7 and with MDA-MB-231 was Active.

Regarding `COc1ccc(C(C)C(=O)c2ccc3c(c2OC)C=CC(C)(C)O3)cc1OC` (centres undefined), the inhibition entry in [1] and in series [3] was “inactive” each time.
